Experimental data gathered from unrelated publications.
Each line is one published result; the experiments were not run side by side.
Effect on: enzyme activity
Mode: inhibitor
CHEK2: Serine/threonine-protein kinase Chk2 (CHEK2, Homo sapiens, UniProt O96017)

Nc1nc(NC2CCCCC2)sc1C(=O)c1ccccc1  remaining activity (CHEK2; 10 µM): 61%
CCN(CC)c1ccc(C2=NNC(=O)CC2C)cc1[N+](=O)[O-] (stereo not drawn)  remaining activity (CHEK2; 10 µM): 101%
CC(C)(C)c1nc(-c2cccc(NS(=O)(=O)c3c(F)cccc3F)c2F)c(-c2ccnc(N)n2)s1  remaining activity (CHEK2; radiometric; 1 µM): 103%
CCCOc1ccc(OC)c(F)c1C(=O)c1ccc(C(=O)N[C@@H]2CNC[C@H]2NC(=O)c2ccc3[nH]ncc3c2)cc1  remaining activity (CHEK2; 10 µM): 13%
Cc1cnc(NC2CCOCC2)nc1-n1cnc(C(=O)NC(CN)c2cc(F)cc(Cl)c2)c1 (stereo not drawn)  remaining activity (CHEK2; radiometric; 1 µM): 75%
COc1cc(Cl)c(C(=O)N[C@@H](CN[C@H]2CC[C@@H](N)CC2)Cc2ccc(C#N)cc2)cc1-c1ccc(CN[C@H](C)c2ccc(C)cc2)o1  remaining activity (CHEK2; 1 µM): 98%
Cc1ccc(NC(=O)c2ccc(C)c(C(F)(F)F)c2)cc1C#Cc1nn(C2CCC(O)CC2)c2ncnc(N)c12 (stereo not drawn)  remaining activity (Serine/threonine-protein kinase Chk2 (CHEK2, Homo sapiens, UniProt O96017, I157T); 10 µM): 103%
FC(F)c1nc2ccccc2n1-c1nc(N2CCOCC2)nc(N2CCOCC2)n1  remaining activity (CHEK2; 10 µM): 88%
O=C(Nc1cnn(-c2csc(C(=O)NC3COC3)c2)c1)Nc1c(F)cccc1Cl  remaining activity (CHEK2; 5 µM): 91.5%
COc1cc(Nc2cnc(C#N)c(O[C@H](C)CN(C)C)n2)ncc1-c1cnn(C)c1  remaining activity (CHEK2; radiometric; 10 µM): 31%
Cc1ccc(C(=O)Nc2ccc(CN3CCN(C)CC3)c(C(F)(F)F)c2)cc1C#Cc1cnc2cccnn12  remaining activity (CHEK2; 23.5 nM): 98%
Cc1sc(C(=O)NC2COC2)cc1-n1cc(NC(=O)Nc2c(F)cccc2Cl)cn1  remaining activity (CHEK2; 10 µM): 95.2%
